Experimental data: ChEMBL document CHEMBL1914334, “Discovery and characterization of potent and selective 4-oxo-4-(5-(5-phenyl-1,2,4-oxadiazol-3-yl)indolin-1-yl)butanoic acids as S1P₁ agonists” (Bioorg Med Chem Lett, 2011)
The source made the active and inactive calls. No cut-off for these calls is given here.

Test system: Mus musculus
Experiment: Immunomodulatory activity BALB/C mouse assessed as induction of lymphopenia at 1 mg/kg, po after 5 hrs
Type: functional, organism-based
Design: dose 1 mg/kg
Details: not given
In short: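 Male BALB/c mice were given a single oral dose of 1.0 mg/kg or vehicle (0.5% methylcellulose). Blood lymphocytes were counted at one time point, 5 h post-dose, with n = 6 per dose group (mean ± SD). Lowering was judged relative to the vehicle group.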

With `O=C(O)CCc1nc2cc(-c3noc(-c4cc(C(F)(F)F)cc(C(F)(F)F)c4)n3)ccc2[nH]1` the Activity was “inactive”.

Test system: not listed separately
Experiment: Half life in human
Type: ADME, organism-based
Details: in vivo

For `CCCCCCCCc1ccc(CCC(N)(CO)CO)cc1.Cl` [FINGOLIMOD HYDROCHLORIDE], the half-life was 144 h.

Molecular target: T1, Sphingosine 1-phosphate receptor 1 (Homo sapiens, UniProt P21453)
Experiment: Agonist activity at human S1P1 receptor expressed in HEK293 cells assessed as inhibition of forskolin-stimulated cAMP production after 1 hr by HTRF assay
Type: functional, cell-based
Details: not given
In short: (§1)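 Human S1P₁ cAMP HTRF read-out; each EC₅₀ is the mean of three or more replicates.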

T1 sequence (P21453 whole entry): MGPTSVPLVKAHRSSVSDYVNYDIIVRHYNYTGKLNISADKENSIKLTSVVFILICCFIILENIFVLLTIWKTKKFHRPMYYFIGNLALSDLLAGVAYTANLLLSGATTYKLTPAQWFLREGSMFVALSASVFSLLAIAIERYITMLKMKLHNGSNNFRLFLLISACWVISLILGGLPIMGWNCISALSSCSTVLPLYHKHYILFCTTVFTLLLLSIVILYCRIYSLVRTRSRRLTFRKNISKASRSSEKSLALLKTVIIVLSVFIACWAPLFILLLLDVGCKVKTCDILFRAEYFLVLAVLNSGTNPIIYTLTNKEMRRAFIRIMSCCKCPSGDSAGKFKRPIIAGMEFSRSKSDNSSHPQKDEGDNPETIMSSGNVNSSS

Point of comparison: `COc1cc(-c2nc(-c3ccc4c(c3)CCN4C(=O)CCC(=O)O)no2)ccc1OC(F)F`, EC50 1.5 nM. Against it:
- O=C(O)CC(=O)N1CCc2cc(-c3noc(-c4cc(C(F)(F)F)cc(C(F)(F)F)c4)n3)ccc21 — 68-fold higher, 102 nM
- O=C(O)CCC(=O)N1CCc2cc(-c3noc(-c4ccc(OC(F)(F)F)cc4)n3)ccc21 — 45-fold higher, 68 nM
- COc1ccc(-c2nc(-c3ccc4c(c3)CCN4C(=O)CCC(=O)O)no2)cc1Cl — 7.3-fold higher, 11 nM
- COc1ccc2c(c1)CCN(c1noc(-c3cc(C(F)(F)F)cc(C(F)(F)F)c3)n1)C2 — 1.5-fold lower, 1 nM
- FC(F)(F)c1cc(-c2nc(-c3ccc4[nH]ccc4c3)no2)cc(C(F)(F)F)c1 — 50-fold higher, 75 nM
- FC(F)(F)c1cc(-c2nc(N3CCc4[nH]cnc4C3)no2)cc(C(F)(F)F)c1 — 270-fold higher, 406 nM
- FC(F)(F)c1cc(-c2nc(-c3ccc4c(c3)CCN4)no2)cc(C(F)(F)F)c1 — 25-fold higher, 37 nM
- N#Cc1cc(-c2nc(-c3ccc4c(c3)CCN4C(=O)CCC(=O)O)no2)ccc1OC1CCCC1 — 12-fold higher, 18 nM
- FC(F)(F)c1cc(-c2nc(-c3ccc4[nH]ncc4c3)no2)cc(C(F)(F)F)c1 — 4.8-fold higher, 7.2 nM
- O=C(O)CCN1CCc2cc(-c3noc(-c4cc(C(F)(F)F)cc(C(F)(F)F)c4)n3)ccc21 — 4.1-fold higher, 6.1 nM
- CCc1ccc(-c2nc(-c3ccc4c(c3)CCN4C(=O)CCC(=O)O)no2)cc1S(C)(=O)=O — 25-fold higher, 38 nM
- COc1ccc(-c2nc(-c3ccc4c(c3)CCN4C(=O)CCC(=O)O)no2)cc1OC(F)(F)F — 1.5-fold lower, 1 nM
- O=C(O)CCCCn1cc2cc(-c3noc(-c4cc(C(F)(F)F)cc(C(F)(F)F)c4)n3)ccc2n1 — 2.8-fold higher, 4.2 nM
- CCc1ccc(-c2nc(-c3ccc4c(c3)CCN4C(=O)CCC(=O)O)no2)cc1C(F)(F)F — 1.8-fold higher, 2.7 nM
- O=C(O)CCCn1ncc2cc(-c3noc(-c4cc(C(F)(F)F)cc(C(F)(F)F)c4)n3)ccc21 — 3.3-fold higher, 4.9 nM
- COc1ccc(-c2nc(-c3ccc4c(c3)CCN4C(=O)CCC(=O)O)no2)cc1C#N — 4.2-fold higher, 6.3 nM
- O=C(O)CCCC(=O)N1CCc2cc(-c3noc(-c4cc(C(F)(F)F)cc(C(F)(F)F)c4)n3)ccc21 — 4.4-fold higher, 6.6 nM
- CC(C)Oc1ccc(-c2nc(-c3ccc4c(c3)CCN4C(=O)CCC(=O)O)no2)cc1Br — 2.7-fold higher, 4 nM
- N[C@@H](CC(=O)N1CCc2cc(-c3noc(-c4cc(C(F)(F)F)cc(C(F)(F)F)c4)n3)ccc21)C(=O)O — within 1.5-fold, 1.63 nM
- O=C(O)CCC(=O)N1CCc2cc(-c3noc(-c4ccc(C5CCCC5)c(Cl)c4)n3)ccc21 — 1.8-fold lower, 0.82 nM
- O=C(O)CCC(=O)N1CCc2cc(-c3noc(-c4ccc(Cl)c(OC(F)(F)F)c4)n3)ccc21 — 3.5-fold higher, 5.3 nM
- COc1cc(C#N)cc(-c2nc(-c3ccc4c(c3)CCN4C(=O)CCC(=O)O)no2)c1 — 6.9-fold higher, 10.3 nM
- O=C(O)CCn1ncc2cc(-c3noc(-c4cc(C(F)(F)F)cc(C(F)(F)F)c4)n3)ccc21 — 6.5-fold higher, 9.8 nM
- CCOC(=O)CCn1ncc2cc(-c3noc(-c4cc(C(F)(F)F)cc(C(F)(F)F)c4)n3)ccc21 — higher, > 100 nM
- O=C(O)CCc1nc2cc(-c3noc(-c4cc(C(F)(F)F)cc(C(F)(F)F)c4)n3)ccc2[nH]1 — within 1.5-fold, 1.2 nM
- CC[C@H](C)Oc1ccc(-c2nc(-c3ccc4c(c3)CCN4C(=O)CCC(=O)O)no2)cc1Cl — 30-fold higher, 45 nM
- O=C(O)CCCn1ncc2c1CCN(c1noc(-c3cc(C(F)(F)F)cc(C(F)(F)F)c3)n1)C2 — 250-fold higher, 369 nM
- FC(F)(F)c1cc(-c2nc(N3CCc4[nH]ncc4C3)no2)cc(C(F)(F)F)c1 — 16-fold higher, 24 nM
- COc1ccc(-c2nc(-c3ccc4c(c3)CCN4C(=O)CCC(=O)O)no2)cc1C(F)(F)F — 7.3-fold higher, 11 nM
- COc1ccc(-c2nc(-c3ccc4c(c3)CCN4C(=O)CCC(=O)O)no2)cc1C — 12-fold higher, 18 nM
- FC(F)(F)c1cc(-c2nc(-c3ccc4[nH]cnc4c3)no2)cc(C(F)(F)F)c1 — 2.9-fold higher, 4.3 nM
- COC(=O)CCCCn1cc2cc(-c3noc(-c4cc(C(F)(F)F)cc(C(F)(F)F)c4)n3)ccc2n1 — 200-fold higher, 297 nM
- O=C(O)CCC(=O)n1ccc2cc(-c3noc(-c4cc(C(F)(F)F)cc(C(F)(F)F)c4)n3)ccc21 — 27-fold higher, 41 nM
- O=C(O)CCC(=O)N1CCc2cc(-c3noc(-c4ccc(-c5cccs5)c(C(F)(F)F)c4)n3)ccc21 — within 1.5-fold, 1.3 nM
- O=C(O)COc1ccc2c(c1)CCN(c1noc(-c3cc(C(F)(F)F)cc(C(F)(F)F)c3)n1)C2 — 36-fold higher, 54 nM
- CC(C)Oc1ccc(-c2nc(-c3ccc4c(c3)CCN4C(=O)CCC(=O)O)no2)cc1C#N — within 1.5-fold, 1.1 nM

Molecular target: T1, Sphingosine 1-phosphate receptor 1
Experiment: Agonist activity at human S1P1 receptor
Type: functional
Details: not given
In short: as §1

Point of comparison: `CCN(c1ccc2[nH]ncc2c1)S(=O)(=O)c1cc(C(F)(F)F)cc(C(F)(F)F)c1`, EC50 372 nM. Against it:
- FC(F)(F)c1cc(-c2nc(-c3ccc4[nH]ncc4c3)no2)cc(C(F)(F)F)c1 — 40-fold lower, 9.4 nM
- C=CCN(c1ccccc1)S(=O)(=O)c1cc(Cl)cc(Cl)c1 — 56-fold lower, 6.7 nM

Molecular target: T1, Sphingosine 1-phosphate receptor 1
Experiment: Agonist activity at recombinant human S1P1 receptor expressed in HEK293 cells after 2 hrs by beta-arrestin assay
Type: functional, cell-based
Details: not given

`CC(C)Oc1ccc(-c2nc(-c3ccc4c(c3)CCN4C(=O)CCC(=O)O)no2)cc1C#N` showed an EC50 of 6.8 nM.

Test system: not listed separately
Experiment: Aqueous solubility of the compound
Type: physicochemical
Details: buffer

In the case of `N[C@@H](CC(=O)N1CCc2cc(-c3noc(-c4cc(C(F)(F)F)cc(C(F)(F)F)c4)n3)ccc21)C(=O)O`, the solubility is reported as < 10 µg/mL.

Test system: Mus musculus
Experiment: Immunomodulatory activity BALB/C mouse assessed as induction of lymphopenia at 0.3 to 3 mg/kg, po after 8 hrs
Type: functional, organism-based
Details: not given
In short: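 Male BALB/c mice were dosed orally at 0.3, 1.0 or 3.0 mg/kg, or with vehicle (0.5% methylcellulose in water). Blood lymphocytes were followed over time post-dose (mean ± SD). Observed values were fitted with an indirect PK/PD model.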

In the case of `CC(C)Oc1ccc(-c2nc(-c3ccc4c(c3)CCN4C(=O)CCC(=O)O)no2)cc1C#N`, the Activity is reported as “Active”.
